Data: BindingDB's records for doi:10.1021/jm00370a001 (1984)
Peptide text beside a SMILES is read from it. * marks the point of attachment. Boc = CC(C)(C)OC(=O)*

Key:
[1] = Compound was evaluated for the inhibition of Leucine aminopeptidase and the inhibition constant was determined after preincubating the enzyme and inhibitor
Cytosol aminopeptidase = Cytosol aminopeptidase (Homo sapiens, UniProt P28838); assay: Compound was evaluated for the inhibition of Leucine aminopeptidase and the inhibition constant was determined after preincubating the enzyme and inhibitor
Chain of Cytosol aminopeptidase (P28838 whole entry): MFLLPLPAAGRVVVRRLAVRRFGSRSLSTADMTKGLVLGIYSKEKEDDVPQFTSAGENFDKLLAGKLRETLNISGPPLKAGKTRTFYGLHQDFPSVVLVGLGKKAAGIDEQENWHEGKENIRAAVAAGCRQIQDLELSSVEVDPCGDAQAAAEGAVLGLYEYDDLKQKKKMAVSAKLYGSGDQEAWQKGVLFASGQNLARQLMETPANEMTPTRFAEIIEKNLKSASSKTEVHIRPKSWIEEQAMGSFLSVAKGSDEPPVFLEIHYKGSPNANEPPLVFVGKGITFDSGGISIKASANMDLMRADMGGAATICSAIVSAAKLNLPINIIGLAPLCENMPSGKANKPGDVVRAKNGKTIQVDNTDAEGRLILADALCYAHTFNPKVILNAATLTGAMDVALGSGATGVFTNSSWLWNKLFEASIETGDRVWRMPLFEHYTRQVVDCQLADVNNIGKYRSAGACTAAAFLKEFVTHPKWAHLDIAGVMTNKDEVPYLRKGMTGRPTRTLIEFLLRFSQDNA
How it was run: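 For initial rates, enzyme was added to substrate plus inhibitor to start the reaction. For steady-state rates, enzyme was preincubated 15-20 min with inhibitor, then substrate was added. Double-reciprocal (Lineweaver-Burk) analysis was used.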

[2] = molecular target: Cytosol aminopeptidase (Sus scrofa) (UniProt P28839); assay: Compound was evaluated for the inhibition of Leucine aminopeptidase from porcine kidney and the inhibition constant was determined after preincubating the enzyme and inhibitor
Chain of Cytosol aminopeptidase (Sus scrofa) (P28839 whole entry, looked up): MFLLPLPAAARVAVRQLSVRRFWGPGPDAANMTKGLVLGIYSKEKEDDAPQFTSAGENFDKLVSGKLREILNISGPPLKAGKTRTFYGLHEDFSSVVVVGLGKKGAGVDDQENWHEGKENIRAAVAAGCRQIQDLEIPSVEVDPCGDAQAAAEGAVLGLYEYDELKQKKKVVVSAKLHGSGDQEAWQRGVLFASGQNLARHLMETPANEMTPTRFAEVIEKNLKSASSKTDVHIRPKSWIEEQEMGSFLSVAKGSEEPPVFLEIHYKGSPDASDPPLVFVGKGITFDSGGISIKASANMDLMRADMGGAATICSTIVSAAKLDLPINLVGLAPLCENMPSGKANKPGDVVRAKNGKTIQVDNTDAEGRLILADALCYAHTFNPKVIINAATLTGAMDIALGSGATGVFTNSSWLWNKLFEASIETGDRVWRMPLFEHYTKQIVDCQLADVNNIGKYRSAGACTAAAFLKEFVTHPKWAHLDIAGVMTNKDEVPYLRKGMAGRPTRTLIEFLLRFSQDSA

[3] = molecular target: Cytosol aminopeptidase (Sus scrofa) (UniProt P28839); assay: Compound was evaluated for the inhibition of Leucine aminopeptidase and the inhibition constant was determined after preincubating the enzyme and inhibitor
[4] = molecular target: Cytosol aminopeptidase (Sus scrofa) (UniProt P28839); assay: as above; remark: listed apart in the source

## CC(C)C[C@H](NC(=O)[C@@H](O)[C@H](N)CC(C)C)C(=O)O [2-(3-Amino-2-hydroxy-5-methyl-hexanoylamino)-4-methyl-pentanoic acid]
[1]
  Ki: 0.12 µM

## CC(C)CC(NC(=O)[C@H](C)[C@@H](N)Cc1ccccc1)C(=O)O (some centres not stated) [2-(3-Amino-2-methyl-4-phenyl-butyrylamino)-4-methyl-pentanoic acid]
Cytosol aminopeptidase
  Ki: 3.78 µM

## CC(C)[C@H](NC(=O)OC(C)(C)C)C(=O)N[C@H](C(=O)N[C@@H](CC(=O)O)C(=O)O)C(C)C [2-[2-(2-tert-Butoxycarbonylamino-3-methyl-butyrylamino)-3-methyl-butyrylamino]-succinic acid] (Boc-Val-Val-Asp-OH)
[2]
  Ki: 1400 µM

## CC(C)CC(N)C(O)C(=O)NC(C(=O)NC(CC(=O)O)C(=O)O)C(C)C (configuration not stated) [2-[2-(3-Amino-2-hydroxy-5-methyl-hexanoylamino)-3-methyl-butyrylamino]-succinic acid]
[1]
  Ki: 1.24 µM

## CC(C)C[C@@H](N)CC(=O)N[C@H](C(=O)N[C@H](C(=O)N[C@@H](CC(=O)O)C(=O)O)C(C)C)C(C)C [2-{2-[2-(3-Amino-5-methyl-hexanoylamino)-3-methyl-butyrylamino]-3-methyl-butyrylamino}-succinic acid]
[3]
  Ki: 681 µM

## CC(C)CCNC(=O)[C@@H](NC(=O)[C@@H](NC(=O)[C@H](O)[C@@H](N)CC(C)C)C(C)C)C(C)C [3-Amino-2-hydroxy-5-methyl-hexanoic acid {2-methyl-1-[2-methyl-1-(3-methyl-butylcarbamoyl)-propylcarbamoyl]-propyl}-amide]
[4]
  Ki: 0.89 µM

## CC(C)CCNC(=O)[C@H](O)[C@@H](N)Cc1ccccc1 [3-Amino-2-hydroxy-N-(3-methyl-butyl)-4-phenyl-butyramide]
[2]
  Ki: 0.5 µM
